Only a selection was taken, and hits are over-represented in it overall.
KDM4C inh = KDM4C (human) demethylase inhibition. inhibition, % at 12.5 µM. 96,000 compounds, 0.15% hits. GST-KDM4C 2-372, H3K9me3 peptide, LANCE TR-FRET. AID 720574. Q9H3R0;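 active = mean replicate inhibition above about 25%, with at least 55% of replicates also reaching it, limit read from the data, passing the limit was not always enough; inconclusive = only one of those two conditions met; inactive = neither condition met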
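Test system – GST-tagged GASC-1 (JMJD2C) catalytic fragment, aa 2-372 · Medium – HEPES buffer, pH 7.5, plus ascorbate · Reagent – H3K9me3 peptide with Fe(II)/2OG · Compound – one test concentration per compound · Timing – 30 min reaction, 60 min detection, RT · Technique – TR-FRET with Eu antibody and ULight streptavidin, EDTA stop · Read-out basis – inhibition from TR-FRET ratio decrease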
Tcruzi prolif = inhibitors of T. cruzi proliferation; 77,000 compounds, 5.9% hits; T. cruzi beta-gal in NIH3T3, GalScreen luminescence, 90 h; inhibition, % at 8.34 µM;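 active = mean inhibition above about 93%, with at least 55% of replicates each passing it, limit read from the data, passing the limit was not always enough; inconclusive = only one of those two conditions holds; inactive = neither condition holds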
IDH1 mut inh = IDH1 R132H (human) inhibition; AID 624101; inhibition, % at 10 µM; 70,000 compounds, 0.18% hits; O75874; IDH1 R132H reductase, diaphorase/resazurin fluorescence, 60 min; in the data active = inhibition above about 34%; inconclusive = no clear call, values can overlap the other calls; inactive = below about 11%;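 note: 0% = DMSO and 100% = no enzyme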
Target sequence (O75874 whole entry R132H): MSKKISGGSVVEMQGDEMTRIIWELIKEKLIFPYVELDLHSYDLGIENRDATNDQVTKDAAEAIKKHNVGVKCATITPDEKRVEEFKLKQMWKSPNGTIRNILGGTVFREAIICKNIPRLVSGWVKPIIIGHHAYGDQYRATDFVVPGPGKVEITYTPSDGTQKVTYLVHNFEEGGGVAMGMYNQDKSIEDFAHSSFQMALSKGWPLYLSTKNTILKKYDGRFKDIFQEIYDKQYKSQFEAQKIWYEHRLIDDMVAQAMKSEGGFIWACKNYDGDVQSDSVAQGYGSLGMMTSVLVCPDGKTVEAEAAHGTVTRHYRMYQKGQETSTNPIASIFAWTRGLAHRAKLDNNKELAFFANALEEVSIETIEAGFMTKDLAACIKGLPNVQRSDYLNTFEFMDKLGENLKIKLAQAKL
* = called active by the depositor; ? = inconclusive; . = not tested or not shown.

SMILES	KDM4C inh	Tcruzi prolif	IDH1 mut inh
CCOC(=O)c1ccc(NC(=O)CSc2nc3sc4c(c3c(=O)[nH]2)CCC4)cc1	.	.	3.2
CC(=O)N1CC(=O)N2[C@H](CO)[C@@H](c3ccc(-c4ccc(C)cc4)cc3)[C@@H]2C1	2.1	.	.
CN(C)c1ccc2c(c1)[C@H]1C[C@H](CC(=O)NCc3ccccc3)O[C@H](CO)[C@H]1O2	44.4*	51.3	-1.2
COc1cccc(C#Cc2ccc3c(c2)O[C@H](CN(C)C)[C@H](C)CN([C@H](C)CO)S3(=O)=O)c1	-0.6	-42.6	-0.1
C[C@@H]1CCCCO[C@@H](CN(C)C(=O)Nc2cccc3ccccc23)[C@H](C)CN([C@H](C)CO)C(=O)c2cc(NS(=O)(=O)c3ccc(Cl)cc3)ccc2O1	-1.2	89.8	-0.8
Cc1ccc(S(=O)(=O)N[C@H]2C=C[C@@H](CC(=O)NCc3ccncn3)O[C@H]2CO)cc1	2.8	26.9	0.3
CN(C)c1ccc2c(c1)[C@H]1C[C@@H](CC(=O)NCc3ccccc3)O[C@@H](CO)[C@H]1O2	39.6*	43.1	-1.6
CC(=O)N(C)C[C@@H]1Oc2cc(C#Cc3cccnc3)ccc2S(=O)(=O)N([C@@H](C)CO)C[C@@H]1C	-0.4	38.5	5.1
C[C@H]1CN([C@@H](C)CO)C(=O)c2cccc(NC(=O)c3cnccn3)c2O[C@@H]1CN(C)Cc1ccc2c(c1)OCO2	-0.3	-26.8	-0.5
C[C@@H]1CCCCO[C@H](CN(C)Cc2ccncc2)[C@H](C)CN([C@@H](C)CO)C(=O)c2cc(NC(=O)CCC(F)(F)F)ccc2O1	33.9*	65.8	74.7*
Cc1noc(C)c1S(=O)(=O)N(C)C[C@H]1OCCCC[C@H](C)Oc2ccc(NC(=O)Nc3ccc(C(F)(F)F)cc3)cc2C(=O)N([C@@H](C)CO)C[C@@H]1C	-1.9	88.9*	3.2
COc1ccc(NC(=O)N(C)C[C@H]2OCCCC[C@@H](C)Oc3ccc(NC(=O)Nc4ccc(C(F)(F)F)cc4)cc3C(=O)N([C@H](C)CO)C[C@H]2C)cc1	0.9	115.8*	.
CC(C)C#Cc1ccc2c(c1)O[C@H](CN(C)Cc1ccncc1)[C@@H](C)CN([C@@H](C)CO)S2(=O)=O	-0.2	117.1*	4.6
N#Cc1ccc(/C=C/C(=O)NCc2ccccc2)cc1	.	.	-0.2
C[C@H]1CN([C@@H](C)CO)C(=O)c2cccc(NC(=O)c3cnccn3)c2O[C@H]1CN(C)Cc1ccc(C(=O)Nc2ccccc2N)cc1	-2.1	.	.
COc1ccc(O)c(/C=N/NC(=O)c2cccc(C(=O)NO)c2)c1	.	.	0.1
CO[C@@H]1CN(C)C(=O)c2ccc(NC(=O)NC(C)C)cc2OC[C@H](C)N(Cc2ccccc2)C[C@@H]1C	0.8	-45.9	0.1
CC(=O)Nc1ccc(C(=O)CSc2nc3ccccc3o2)cc1	.	.	-0.2
COc1ccc2c3c(n(C)c2c1)[C@@H](CO)N(C(=O)c1ccc(F)cc1)CC31CCN(C(=O)c2ccc(F)cc2)CC1	-0.2	.	.
CC(Oc1ccc(Cl)cc1Cl)C(=O)NC(=S)Nc1sc2c(c1C#N)CCCC2 (stereo not given)	.	.	1.1
O=C(NC1CCCC1)N1CCCCN2[C@H](CO)[C@@H](c3ccc(-c4ccncc4)cc3)[C@H]2C1	-0.6	72.7	.
C[C@@H]1CN([C@H](C)CO)C(=O)c2cc(NC(=O)Nc3cccc4ccccc34)ccc2O[C@@H](C)CCCCO[C@@H]1CN(C)C(=O)c1ccccc1	10.8	25.2	.
Cc1ccc(-c2ccc3c(c2)O[C@H](CN(C)Cc2ccccn2)[C@@H](C)CN([C@H](C)CO)S3(=O)=O)cc1	1.5	91.1	0.2
C[C@@H]1CN([C@H](C)CO)C(=O)c2cc(NC(=O)C3CCCCC3)ccc2O[C@@H](C)CCCCO[C@H]1CN(C)Cc1ccccc1	8.3	98.7	.
C[C@H]1CN([C@@H](C)CO)S(=O)(=O)c2ccc(C#Cc3ccncc3)cc2O[C@@H]1CN(C)S(=O)(=O)c1ccccc1	28.0*	23.4	12.2
SMILES	KDM4C inh	Tcruzi prolif	IDH1 mut inh
COc1ccc(C#Cc2ccc3c(c2)[C@@H]2[C@@H](CCN2S(=O)(=O)c2ccccc2F)[C@@H](CO)N3C)cc1	47.5*	26.2	.
COc1ccccc1N1C(=O)C2C(c3ccc(F)cc3)NC(Cc3ccccc3)(C(=O)O)C2C1=O (stereo not given)	.	.	0.0
O=C(CCCCCC(=O)N/N=C/c1cc(O)ccc1O)NO	.	.	68.8*
O=C(NCCc1ccccc1)[C@H]1N[C@H]2c3ccc(-c4ccc(F)cc4)c(=O)n3C[C@H]2[C@@H]1CO	-2.4	-23.8	.
CC(C)(C)c1ccc(S(=O)(=O)/C=C/C#N)cc1	.	.	82.4*
C[C@@H]1CN([C@@H](C)CO)C(=O)c2cc(C#CCN(C)C)cnc2O[C@@H]1CN(C)Cc1cccc(F)c1	1.1	-38.3	-0.1
CNC(=O)CN(c1ccc(Br)c(C)c1)S(C)(=O)=O	.	.	0.3
C[C@@H]1CCCCO[C@@H](CN(C)Cc2ccc(Cl)c(Cl)c2)[C@H](C)CN([C@@H](C)CO)C(=O)c2cc(NC(=O)Nc3ccccc3)ccc2O1	-0.7	69.5	-13.5
C/C=C/c1ccc2c(c1)O[C@@H](CN(C)S(=O)(=O)c1ccccc1)[C@@H](C)CN([C@@H](C)CO)S2(=O)=O	-2.0	65.4	-23.4
O=C(CCCCCC(=O)Nc1ccccc1O)N/N=C\c1cc(O)ccc1O	.	.	49.8*
CC(C)CC#Cc1cnc2c(c1)C(=O)N([C@@H](C)CO)C[C@H](C)[C@@H](CN(C)S(C)(=O)=O)O2	1.2	23.1	-6.5
C[C@H]1CN([C@@H](C)CO)S(=O)(=O)c2ccc(/C=C/c3ccccc3)cc2O[C@H]1CN(C)C(=O)Nc1ccc(F)cc1	1.7	10.7	-0.1
C[C@H](NC(=O)C[C@@H]1C[C@H]2c3cc(NC(=O)NC4CCCCC4)ccc3O[C@H]2[C@@H](CO)O1)c1ccccc1	32.1*	16.5	0.1
CN1C(=O)c2cc(NC(=O)C3CCCCC3)ccc2OC[C@@H]2O[C@H](CC(=O)NC3CCCC3)CC[C@@H]21	-0.6	13.5	.
C[C@@H]1CN([C@H](C)CO)C(=O)Cc2cc(NC(=O)Cn3cnnn3)ccc2O[C@H]1CN(C)Cc1ccc2c(c1)OCO2	-0.1	0.8	-0.4
CN(C)CC(=O)N[C@@H]1CC[C@@H](CCNC(=O)C2CCCCC2)O[C@H]1CO	1.2	.	0.2
Cn1c(SCC(=O)Nc2ccccc2[N+](=O)[O-])nc2ccccc2c1=O	.	.	2.9
C[C@@H]1CCCCO[C@H](CN(C)C(=O)Nc2ccc(C(F)(F)F)cc2)[C@H](C)CN([C@H](C)CO)C(=O)c2cc(NC(=O)Nc3ccc(F)cc3)ccc2O1	0.5	117.2*	0.7
CS(=O)(=O)Nc1ccc2c(c1)[C@H]1C[C@H](CC(=O)NC3CCCC3)O[C@H](CO)[C@H]1O2	0.4	22.8	0.4

Bioassay records from PubChem BioAssay.
